Measured values taken from ChEMBL document CHEMBL1240400, “Comparative in vitro activities of nemonoxacin (TG-873870), a novel nonfluorinated quinolone, and other quinolones against clinical isolates” (2010).

Tests used:
Type in all cases: functional
[1] = test system: Staphylococcus aureus; assay: Antibacterial activity against methicillin susceptible Staphylococcus aureus by broth dilution method
[2] = test system: Staphylococcus aureus; assay: Antibacterial activity against ciprofloxacin susceptible and methicillin resistant Staphylococcus aureus by broth dilution method
Summary of the method: (§1)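 Clinical isolates tested by CLSI broth microdilution in panels holding serial twofold drug dilutions in cation-adjusted Mueller-Hinton broth. Final inoculum 5 × 10^5 CFU/ml was made from a 0.5 McFarland suspension. Plates were incubated overnight at 35°C in ambient air, and the MIC was read as the lowest concentration inhibiting growth. Quality control strains were included in each run.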

[3] = test system: Staphylococcus aureus; assay: Antibacterial activity against ciprofloxacin and methicillin resistant Staphylococcus aureus by broth dilution method; summary of the method: as §1
[4] = test system: Staphylococcus; assay: Antibacterial activity against methicillin resistant coagulase negative Staphylococcus by broth dilution method
[5] = test system: Staphylococcus epidermidis; assay: Antibacterial activity against methicillin resistant coagulase negative Staphylococcus epidermidis by broth dilution method
[6] = test system: Enterococcus faecalis; assay: Antibacterial activity against Enterococcus faecalis by broth dilution method
[7] = test system: Enterococcus faecalis; assay: Antibacterial activity against vancomycin resistant Enterococcus faecalis by broth dilution method
[8] = test system: Enterococcus faecium; assay: Antibacterial activity against Enterococcus faecium by broth dilution method; summary of the method: as §1
[9] = test system: Enterococcus faecium; assay: Antibacterial activity against vancomycin resistant Enterococcus faecium by broth dilution method; summary of the method: as §1
[10] = test system: Escherichia coli; assay: Antibacterial activity against ciprofloxacin resistant Escherichia coli by broth dilution method; summary of the method: as §1
[11] = test system: Escherichia coli; assay: Antibacterial activity against ciprofloxacin susceptible Escherichia coli by broth dilution method
Summary of the method: (§2)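 Broth microdilution per CLSI in panels spanning a dilution range of each agent. Cation-adjusted Mueller-Hinton broth, final inoculum 5 × 10^5 CFU/ml from a 0.5 McFarland suspension. Incubated overnight at 35°C in ambient air, with quality control strains in each run. MIC reported; values at or below the lowest concentration tested are given as that concentration.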

[12] = test system: Klebsiella pneumoniae; assay: Antibacterial activity against Klebsiella pneumoniae by broth dilution method; summary of the method: as §2
[13] = test system: Enterobacter cloacae; assay: Antibacterial activity against Enterobacter cloacae by broth dilution method
[14] = test system: Proteus mirabilis; assay: Antibacterial activity against Proteus mirabilis by broth dilution method
[15] = test system: Citrobacter freundii; assay: Antibacterial activity against Citrobacter freundii by broth dilution method; summary of the method: as §2
[16] = test system: Streptococcus pneumoniae; assay: Antibacterial activity against Levofloxacin susceptible Streptococcus pneumoniae by broth dilution method
Summary of the method: (§3)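 Streptococcus pneumoniae clinical isolates tested by CLSI broth microdilution. A 0.5 McFarland suspension was diluted into Mueller-Hinton broth with 3% lysed horse blood, then tested against serial drug dilutions. Plates were incubated overnight at 35°C in ambient air, and the MIC was read as the lowest inhibitory concentration. Quality control strains were included in each run.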

[17] = test system: Streptococcus pneumoniae; assay: Antibacterial activity against Levofloxacin resistant Streptococcus pneumoniae by broth dilution method; summary of the method: as §3
[18] = test system: Streptococcus pyogenes; assay: Antibacterial activity against Streptococcus pyogenes by broth dilution method
Summary of the method: (§4)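 Streptococci were tested by CLSI broth microdilution in Mueller-Hinton broth with 3% lysed horse blood, seeded from a 0.5 McFarland suspension. Incubated overnight at 35°C in ambient air, with quality control strains in each run. MIC taken over a per-agent dilution range.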

[19] = test system: Streptococcus agalactiae; assay: Antibacterial activity against Streptococcus agalactiae by broth dilution method; summary of the method: as §4
[20] = test system: Streptococcus viridans; assay: Antibacterial activity against Streptococcus viridans by broth dilution method; summary of the method: as §4
[21] = test system: Acinetobacter baumannii; assay: Antibacterial activity against Acinetobacter baumannii by broth dilution method; summary of the method: as §2
[22] = test system: Pseudomonas aeruginosa; assay: Antibacterial activity against Pseudomonas aeruginosa by broth dilution method
[23] = test system: Haemophilus influenzae; assay: Antibacterial activity against Haemophilus influenzae by broth dilution method
Summary of the method: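 Broth microdilution per CLSI using Haemophilus Test Medium broth, seeded from a 0.5 McFarland suspension. Incubated overnight at 35°C in ambient air, with quality control strains in each run. MIC read against a tested dilution range; values at the low limit are given as the lowest concentration.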

[24] = test system: Neisseria gonorrhoeae; assay: Antibacterial activity against ciprofloxacin resistant Neisseria gonorrhoeae isolates by broth dilution method
Summary of the method: (§5)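 Neisseria gonorrhoeae clinical isolates tested by CLSI broth microdilution in Mueller-Hinton broth with 3% lysed horse blood, inoculated from a 0.5 McFarland suspension. Plates were incubated overnight at 35°C in 5% CO2, and the MIC was read as the lowest inhibitory concentration. Quality control strains were included in each run.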

[25] = test system: Neisseria gonorrhoeae; assay: Antibacterial activity against levofloxacin resistant Neisseria gonorrhoeae isolates by broth dilution method; summary of the method: as §5
[26] = test system: Neisseria gonorrhoeae; assay: Antibacterial activity against moxifloxacin resistant Neisseria gonorrhoeae isolates by broth dilution method; summary of the method: as §5

With COc1c(N2C[C@@H](C)C[C@H](N)C2)ccc2c(=O)c(C(=O)O)cn(C3CC3)c12.O=C(O)CC(O)C(=O)O [NEMONOXACIN MALIC ACID] as the compound, how does the MIC50 [1] read?
The MIC50 was 0.03 µg/mL.

What about the MIC90 [1] of the same compound?
The MIC90 was 0.12 µg/mL.

What about the MIC50 [2] of the same compound?
Its MIC50 is 0.03 µg/mL.

And the MIC90 [2]?
The MIC90 was 0.06 µg/mL.

What about the MIC50 [3] of the same compound?
Its MIC50 is 1 µg/mL.

And the MIC90 [3]?
The MIC90 was 1 µg/mL.

What about the MIC50 [4] of the same compound?
Its MIC50 is 0.12 µg/mL.

And the MIC90 [4]?
Its MIC90 is 0.5 µg/mL.

What about the MIC50 [5] of the same compound?
The MIC50 was 0.12 µg/mL.

And the MIC90 [5]?
The MIC90 was 0.5 µg/mL.

And the MIC50 [6]?
The MIC50 was 0.25 µg/mL.

What about the MIC90 [6] of the same compound?
Its MIC90 is 4 µg/mL.

What about the MIC50 [7] of the same compound?
The MIC50 was 0.25 µg/mL.

What about the MIC90 [7] of the same compound?
The MIC90 was 4 µg/mL.

What about the MIC50 [8] of the same compound?
Its MIC50 is 4 µg/mL.

And the MIC90 [8]?
The MIC90 was 8 µg/mL.

And the MIC50 [9]?
The MIC50 was 4 µg/mL.

And the MIC90 [9]?
The MIC90 was 8 µg/mL.

And the MIC50 [10]?
The MIC50 was over 16 µg/mL.

And the MIC90 [10]?
Its MIC90 is over 16 µg/mL.

And the MIC50 [11]?
Its MIC50 is 1 µg/mL.

What about the MIC90 [11] of the same compound?
Its MIC90 is 2 µg/mL.

What about the MIC50 [12] of the same compound?
Its MIC50 is 4 µg/mL.

What about the MIC90 [12] of the same compound?
The MIC90 was over 16 µg/mL.

What about the MIC50 [13] of the same compound?
The MIC50 was 4 µg/mL.

And the MIC90 [13]?
The MIC90 was over 16 µg/mL.

And the MIC50 [14]?
The MIC50 was 8 µg/mL.

What about the MIC90 [14] of the same compound?
Its MIC90 is over 16 µg/mL.

What about the MIC50 [15] of the same compound?
Its MIC50 is 0.5 µg/mL.

What about the MIC90 [15] of the same compound?
The MIC90 was 4 µg/mL.

And the MIC50 [16]?
Its MIC50 is 0.12 µg/mL.

And the MIC90 [16]?
Its MIC90 is 0.12 µg/mL.

What about the MIC50 [17] of the same compound?
Its MIC50 is 1 µg/mL.

What about the MIC90 [17] of the same compound?
Its MIC90 is 2 µg/mL.

And the MIC50 [18]?
Its MIC50 is 0.12 µg/mL.

And the MIC90 [18]?
The MIC90 was 0.12 µg/mL.

And the MIC [19]?
Its MIC is 0.12 µg/mL.

And the MIC50 [19]?
Its MIC50 is 0.12 µg/mL.

What about the MIC90 [19] of the same compound?
Its MIC90 is 0.25 µg/mL.

And the MIC50 [20]?
Its MIC50 is 0.12 µg/mL.

What about the MIC90 [20] of the same compound?
The MIC90 was 0.25 µg/mL.

What about the MIC50 [21] of the same compound?
The MIC50 was 4 µg/mL.

And the MIC90 [21]?
Its MIC90 is over 16 µg/mL.

And the MIC50 [22]?
Its MIC50 is 16 µg/mL.

What about the MIC90 [22] of the same compound?
Its MIC90 is over 16 µg/mL.

And the MIC50 [23]?
Its MIC50 is 0.12 µg/mL.

And the MIC90 [23]?
Its MIC90 is 4 µg/mL.

What about the MIC [24] of the same compound?
The MIC was 0.25 µg/mL.

What about the MIC [25] of the same compound?
The MIC was 0.25 µg/mL.

And the MIC [26]?
The MIC was 0.25 µg/mL.
